Screen size: about 260,000 compounds; about 960 (0.37%) were called active.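 Rule for the calls: active = mean E-selectin-positive cell signal at least 10% of the positive control, reached in at least 60% of replicates, without over 20% cell loss; inconclusive = no rule given, readout overlaps actives, possibly toxicity-flagged; inactive = the rest, including those meeting only one limit.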 The sample as a whole holds a higher share of actives than the screen did.
Target: E-selectin (Homo sapiens) (UniProt P16581)
Assay: E-selectin induction in HUVECs, primary screen, imaging, HUVEC, immunofluorescence imaging, single point (AID 686992);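 note: signal is the percent of cells scored E-selectin positive by PE staining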
Conditions: at 7.58 µM, active compounds read high, normalized: neutral wells 0, TNF-alpha wells 100
In short: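 material = human umbilical vein endothelial cells (HUVEC), E-selectin induction | quantity = 3,000 cells/well | medium = EGM-2 growth medium on 0.1% gelatin-coated wells | technique = immunofluorescence imaging | read-out basis = % PE-positive cells | control set = TNF-alpha positive control, DMSO neutral control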

E-selectin (Homo sapiens), sequence (P16581 whole entry, looked up): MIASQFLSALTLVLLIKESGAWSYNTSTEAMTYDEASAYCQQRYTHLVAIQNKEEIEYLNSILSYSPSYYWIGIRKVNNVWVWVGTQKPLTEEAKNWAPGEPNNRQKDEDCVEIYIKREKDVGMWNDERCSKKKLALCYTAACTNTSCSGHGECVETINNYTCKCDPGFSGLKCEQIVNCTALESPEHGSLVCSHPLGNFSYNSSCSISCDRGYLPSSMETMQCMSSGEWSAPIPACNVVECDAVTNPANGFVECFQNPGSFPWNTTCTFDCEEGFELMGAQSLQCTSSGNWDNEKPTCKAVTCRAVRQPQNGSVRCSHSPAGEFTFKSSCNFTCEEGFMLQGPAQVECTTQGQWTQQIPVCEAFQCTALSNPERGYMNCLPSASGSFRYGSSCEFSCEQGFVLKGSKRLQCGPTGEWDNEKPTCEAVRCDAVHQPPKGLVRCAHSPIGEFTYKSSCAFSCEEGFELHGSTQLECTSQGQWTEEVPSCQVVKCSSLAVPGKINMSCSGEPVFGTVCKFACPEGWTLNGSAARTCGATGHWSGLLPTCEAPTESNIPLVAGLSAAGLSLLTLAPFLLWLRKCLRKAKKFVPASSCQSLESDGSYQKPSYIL

Compound	activation
CCC(=O)N1CC2(C1)[C@H](c1ccc(-c3ccc(C)cc3)cc1)[C@H](CO)N2S(C)(=O)=O	-0.277% (inactive)
CCOC(=O)C1C(C)C(C(C)(C)C)N(S(=O)(=O)c2ccc(C)cc2)C1c1ccccc1 (centres undefined)	-0.306% (inactive)
C[C@H](CO)N1C[C@H](C)[C@H](CN(C)S(=O)(=O)c2ccccc2)Oc2c(NC(=O)Nc3ccccc3)cccc2C1=O	392% (active)
O=C(N[C@H]1C=C[C@@H](CC(=O)N2CCc3ccccc3C2)O[C@@H]1CO)C1CCOCC1	-0.136% (inactive)
COc1ccc(CCN2C(=O)N(c3ccc(OC)cc3)C(=O)C2CC(=O)Nc2ccc(OC)cc2)cc1 (centres undefined)	4.19% (inactive)
Cc1cccc(NC(=O)CSc2nc3[nH]ncc3c(=O)[nH]2)c1	-0.483% (inactive)
CN(C)C(=O)c1ccc(-c2ccccc2[C@H]2[C@@H](CO)N(C(=O)C3CCCCC3)[C@H]2C#N)cc1	0.141% (inactive)
CN1C(=O)c2cc(NC(=O)C3CCCC3)ccc2OC[C@H]2O[C@H](CC(=O)NCc3ccccc3F)CC[C@H]21	0.0215% (inactive)
C[C@H]1CN([C@@H](C)CO)C(=O)Cc2cc(NC(=O)Nc3ccc(F)cc3)ccc2O[C@H]1CN(C)C(=O)Nc1ccc(C(F)(F)F)cc1	29.7% (active)
CC(=O)N1C[C@@H](CO)[C@@H](N(C)C(=O)C(C)(C)C)C[C@H]1c1ccccc1Br	-0.326% (inactive)
CC1CC(=O)Nc2ccccc2N1C(=O)COc1ccc2cc(Br)ccc2c1 (centres undefined)	0.0775% (inactive)
COc1ccc(S(=O)(=O)N(C)C[C@H]2Oc3ccc(NC(=O)Nc4c(C)noc4C)cc3C(=O)N([C@H](C)CO)C[C@H]2C)cc1	45.3% (active)
COc1ccc(C2/C=C\CN(CC(C)C)CC(=O)N2Cc2ccc(F)cc2)cc1 (centres undefined)	-0.215% (inactive)
COc1ccc(NC(=O)N(C)C[C@@H]2OCCCC[C@@H](C)Oc3ccc(NS(C)(=O)=O)cc3C(=O)N([C@@H](C)CO)C[C@H]2C)cc1	0.098% (inactive)
CCOC(=O)C(=Cc1ccccc1)C(=O)c1ccccc1	-0.023% (inactive)
COCC(=O)N1[C@H](C(=O)N2CCN(C)CC2)[C@@H](CO)[C@@H]2Cn3c(ccc(C4=CCCC4)c3=O)[C@@H]21	0.129% (inactive)
CC(C)(C)OC(=O)N[C@H](C(=O)OC(C)(C)C)c1ccc(Br)cc1	0.0795% (inactive)
O=C(CN1CCOCC1)NC[C@@H]1N[C@@H](CO)[C@@H]1c1ccc(-c2ccccc2)cc1	0.253% (inactive)
CNS(=O)(=O)c1ccc(NC(=O)C2CC(=O)N(c3ccc(Cl)cc3)C2)cc1 (centres undefined)	35.7% (active)
COc1ccc(S(=O)(=O)NCCOc2ccccc2)cc1F	-0.118% (inactive)
Cc1nc(N2CCC(C)CC2)c2c(C)c(C(=O)Nc3cc(F)ccc3C)sc2n1	0.651% (inactive)
O=C1[C@@H](c2ccccc2)[C@@H](c2ccccc2)N1c1ccccc1	-0.064% (inactive)
CN[C@H]1C[C@H]2c3cc(Oc4ccccc4C)ccc3CCN2C(=O)[C@H]1[C@H](C)O	-1.54% (inactive)
C[C@H](CO)N1C[C@H](C)[C@@H](CN(C)Cc2ccc(C(F)(F)F)cc2)OCc2ccccc2-c2c(n(C)c3ccccc23)C1=O	-0.577% (inactive)
CNC(=O)C1CN(C(=O)c2cccc(S(=O)(=O)N3CCc4ccccc43)c2)c2ccccc2O1 (centres undefined)	-0.207% (inactive)

Compound	activation
CCCC(=O)Nc1ccc2c(c1)C(=O)N(C)[C@@H]1CC[C@H](CC(=O)Nc3cn(C)nc3C)O[C@H]1CO2	-0.018% (inactive)
CC(C)NC(=O)N(C)C[C@@H]1Oc2c(NC(=O)c3cnccn3)cccc2C(=O)N([C@@H](C)CO)C[C@@H]1C	88.4% (active)
C[C@H](CO)N1C[C@H](C)[C@@H](CN(C)Cc2ccc(C(F)(F)F)cc2)Oc2ccc(NC(=O)CCN3CCOCC3)cc2C1=O	3.76% (inactive)
C[C@H]1CN([C@@H](C)CO)C(=O)c2cccc(NC(=O)c3cnccn3)c2O[C@H]1CN(C)C(=O)Nc1ccccc1	0.886% (inactive)
COc1ccc(S(=O)(=O)N(C)C[C@H]2Oc3ccc(NC(=O)Nc4c(C)noc4C)cc3C(=O)N([C@@H](C)CO)C[C@@H]2C)cc1	43.2% (active)
C[C@H]1CN([C@@H](C)CO)C(=O)Cc2cc(NC(=O)CCC(F)(F)F)ccc2O[C@H]1CN(C)C(=O)NC1CCCCC1	0.0445% (inactive)
COc1ccc2c3c(n(C)c2c1)[C@@H](CO)N(Cc1ccccc1OC)CC31CN(CC2CCOCC2)C1	-0.609% (inactive)
O=C(O)C1CCC(CNS(=O)(=O)c2ccc(Br)cc2)CC1 (centres undefined)	-0.071% (inactive)
COc1ccc(C(=O)Nc2ccccc2C(=O)N2CCN(c3ccccc3)CC2)cc1	0.169% (inactive)
CCC(=O)Nc1ccc2c(c1)C(=O)N(C)[C@@H]1CC[C@@H](CC(=O)NCCN3CCCCC3)O[C@@H]1CO2	-0.0795% (inactive)
Cc1cc(C)n2c(Nc3c(C)cccc3C)c(CCc3ccccc3)nc2n1	0.0345% (inactive)
O=C(Nc1ccc(Br)cc1)c1cc(S(=O)(=O)Nc2ccccn2)ccc1Cl	0.225% (inactive)
CO[C@H]1CN(C)C(=O)c2cc(NC(=O)c3cc(C)on3)ccc2OC[C@@H](C)N(C(C)=O)C[C@H]1C	-0.127% (inactive)
C[C@@H]1CN([C@@H](C)CO)C(=O)c2cc(-c3ccccc3F)cnc2O[C@@H]1CN(C)Cc1cccc(F)c1	-0.0955% (inactive)
COC(=O)C[C@H]1CC[C@H]2[C@@H](COc3ccc(NC(=O)Nc4cccc(F)c4)cc3C(=O)N2C)O1	-0.114% (inactive)
O=C(Nc1ccc(S(=O)(=O)N2CCCCC2)cc1)C1CC(=O)N(c2ccc(F)cc2)C1 (centres undefined)	-0.119% (inactive)
COc1ccc(NC(=O)C(c2ccncc2)n2c(=O)c(-c3cc4ccccc4[nH]3)nc3ccccc32)cc1 (centres undefined)	0.124% (inactive)
Cc1coc2cc3oc(=O)c(CCC(=O)O)c(C)c3cc12	0.29% (inactive)
COc1ccc(N2CCN(C(=O)CNC(=O)c3ccc(Br)o3)CC2)cc1	-0.05% (inactive)
O=C(CNS(=O)(=O)c1ccccc1)N1CCN(C(=O)c2ccco2)CC1	0.056% (inactive)
C[C@H](CO)N1C[C@H](C)[C@@H](CN(C)Cc2ccc(C(=O)O)cc2)Oc2ccc(NC(=O)Cn3cnnn3)cc2CC1=O	2.12% (inactive)
O=C(c1ccccn1)N1CC2(C1)[C@@H](c1ccccc1)[C@@H](CO)N2C(=O)C1CCCCC1	1.98% (inactive)
CCNS(=O)(=O)c1ccc(CCC(=O)N2CCN(c3ccc(OC)cc3)CC2)cc1	31.3% (active)
C[C@H]1CN([C@@H](C)CO)C(=O)Cc2cc(NS(C)(=O)=O)ccc2O[C@@H]1CN(C)S(=O)(=O)c1cccs1	-0.124% (inactive)
COc1ccc(NC(=O)CCCOc2ccc(C(C)=O)cc2)cc1S(=O)(=O)N1CCCCC1	-6.06% (inactive)

Compound	activation
CCN1C(=O)N[C@@H]2C[C@H](C(=O)N3CCCC3)[C@H](C)[C@H](c3ccccc3)C[C@@H]21	-0.199% (inactive)
CC1=C(C(=O)N2CCOCC2)CC(CC(=O)NCc2ccco2)C(=O)N1Cc1ccc(F)cc1 (centres undefined)	8.96% (inactive)
C[C@H](CO)N1C[C@H](C)[C@H](CN(C)Cc2ccc(C(=O)O)cc2)Oc2ccc(NC(=O)NC3CCCCC3)cc2C1=O	1.59% (inactive)
C[C@H]1CN([C@@H](C)CO)C(=O)c2cccc(NC(=O)c3cnccn3)c2O[C@@H]1CN(C)Cc1ccc(Oc2ccccc2)cc1	0.0435% (inactive)
C=CCC[C@H](CCCCC)OC(=O)/C=C/[C@H](O)[C@@H](O)C[C@@H](O)CC=C	-5.32% (inactive)
N#C[C@@H]1[C@@H](c2ccccc2)[C@H](CO)N1C(=O)c1cc(Cl)cc(Cl)c1	0.0965% (inactive)
C[C@H]1CN([C@@H](C)CO)C(=O)Cc2cc(NC(=O)Cc3cn(C)c4ccccc34)ccc2O[C@@H]1CN(C)Cc1ccc(C(F)(F)F)cc1	12.9% (inactive)
COc1ccc(N2CCN(C(=O)c3ccccc3NC(=O)C3=C(C)OCCS3)CC2)cc1	54.3% (active)
COCCCNC(=O)C1CCC(CNS(=O)(=O)c2ccc(OC)cc2)CC1 (centres undefined)	-0.0375% (inactive)
Cc1ccc(Nc2nnc(SC(C)C(=O)NC3CC3)s2)cc1 (centres undefined)	-0.687% (inactive)
COCCn1c(SCC(=O)c2[nH]c(C)c(C(C)=O)c2C)nc2ccccc2c1=O	-0.059% (inactive)
CCCCSCCCNC(=O)C1CCC(CNS(=O)(=O)c2ccc(NC(C)=O)cc2)CC1 (centres undefined)	58.2% (active)
C[C@H]1CN([C@@H](C)CO)C(=O)c2cccc(NS(=O)(=O)c3cn(C)cn3)c2O[C@@H]1CN(C)C(=O)Nc1ccc(F)cc1	46.9% (active)
C[C@H]1CN([C@@H](C)CO)C(=O)c2cccc(NC(=O)Nc3ccc(C(F)(F)F)cc3)c2O[C@H]1CN(C)C(=O)NC1CCCCC1	-0.0925% (inactive)
C[C@@H]1CN([C@H](C)CO)C(=O)c2cccc(NS(C)(=O)=O)c2O[C@@H]1CN(C)C(=O)Nc1cccc2ccccc12	91.3% (active)
COc1ccc(S(=O)(=O)N(C)C[C@H]2Oc3ccc(NC(=O)Nc4c(C)noc4C)cc3CC(=O)N([C@@H](C)CO)C[C@H]2C)cc1	-4.24% (inactive)
CO[C@H]1CN(C)C(=O)c2cc(NC(=O)C3CCOCC3)ccc2OC[C@@H](C)N(Cc2cccnc2)C[C@@H]1C	-0.0535% (inactive)
C[C@@H]1CN([C@H](C)CO)C(=O)Cc2cc(NC(=O)Cc3cn(C)c4ccccc34)ccc2O[C@@H]1CN(C)Cc1ccc(C(F)(F)F)cc1	275% (active)
Cc1ccc(CC2(C)C(=O)Nc3ccc(OC(F)(F)F)cc32)cc1 (centres undefined)	-0.201% (inactive)
CC(C)NC(=O)Nc1ccc2c(c1)C(=O)N([C@@H](C)CO)C[C@@H](C)[C@H](CN(C)Cc1ccc(C(=O)O)cc1)O2	56.9% (active)
COc1ccccc1CCn1cnc(-c2ccccc2)c1C(C)C	-0.038% (inactive)
COC(=O)C1=CN(c2c(C)cc(C)cc2C)C(N)=C(C#N)C1c1cccc(F)c1 (centres undefined)	-0.0735% (inactive)
COc1cc(OC)cc(-c2cc3ccc(F)cc3cn2)c1	0.221% (inactive)
COc1ccc(Sc2ccc(NC(=O)c3cccc(Cl)c3)cc2C#N)cc1	2.08% (inactive)
